Data on twelve compounds can be found in ChEMBL document CHEMBL1155977, “Design and one-pot synthesis of alpha-aminophosphonates and bis(alpha-aminophosphonates) by iron(III) chloride and cytotoxic activity” (Eur J Med Chem, 2009).

Experiment [1] concerns Jurkat. Briefly: Cytotoxicity against human Jurkat cells after 48 hrs by MTT assay. The class given is functional, cell-based. A digest of the protocol: (§1)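 Cells were grown in RPMI 1640 with 10% fetal bovine serum and plated at 10⁴ cells/well. Compounds were dissolved in DMSO, diluted in medium, and tested at 0.1, 1, 10, 25, 50, 75 and 100. Incubation was at 37 °C in 5% CO₂ for 48 h (Jurkat, Raji) or 72 h (MCF-7). Controls were doxorubicin (positive) and 0.6% DMSO (negative). MTT was added for a further 4 h, formazan was dissolved in 2-propanol/DMSO/HCl (30:20:2), and absorbance was read at 570 nm.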

In experiment [2] the test system is Jurkat. Briefly: Cytotoxicity against human Jurkat cells assessed as growth inhibition at 100 uM after 48 hrs by MTT assay. It is filed as functional. A digest of the protocol: (§2)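 Jurkat and Raji cells in RPMI 1640 with 10% fetal bovine serum, plated at 10⁴ cells/well. Compounds in DMSO diluted into medium, tested at 0.1–100. Exposure 48 h at 37 °C, 5% CO₂. Doxorubicin positive control; 0.6% DMSO negative control. MTT added for a further 4 h; formazan dissolved in 2-propanol/DMSO/HCl (30:20:2); A570. Inhibition percentage taken at the top concentration.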

The subject of experiment [3] is MCF7. Briefly: Cytotoxicity against human MCF7 cells after 72 hrs by MTT assay. It is filed as functional, cell-based. The conditions noted are these: MCF7, 72 h. A digest of the protocol: as §1
Experiment [4] relates to Raji. Briefly: Cytotoxicity against human Raji cells after 48 hrs by MTT assay. It is filed as functional, cell-based. A digest of the protocol: as §1
A general note: Tetrazolium dyes change colour on reduction, which living cells bring about.

Experiment [5] relates to MCF7. Briefly: Cytotoxicity against human MCF7 cells assessed as growth inhibition at 100 uM after 72 hrs by MTT assay. The class given is functional. The conditions noted are these: MCF7, 72 h. A digest of the protocol:
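MCF-7 cells in RPMI 1640 with 10% fetal bovine serum, plated at 10⁴ cells/well. Compounds in DMSO diluted into medium at 0.1–100 and incubated 72 h at 37 °C, 5% CO₂. Doxorubicin served as positive control and 0.6% DMSO as negative control. MTT for 4 h; formazan dissolved in 2-propanol/DMSO/HCl (30:20:2); read at 570 nm. Inhibition percentage at the highest concentration.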

Experiment [6] deals with Raji. Briefly: Cytotoxicity against human Raji cells assessed as growth inhibition at 100 uM after 48 hrs by MTT assay. The class given is functional. A digest of the protocol:
as §2

A word on the IC50: it is the concentration that gives 50% inhibition. What is called inhibition is the share of the control response that was lost under treatment.

`CCOP(=O)(OCC)C(NCCc1c[nH]c2ccccc12)c1ccc(C(NCCc2c[nH]c3ccccc23)P(=O)(OCC)OCC)cc1` (stereo not given): the IC50 amounted to 24.3 µM with Jurkat [1], 67.5 µM in the experiment with MCF7 [3] and 45.2 µM with Raji [4]. The inhibition at 100 µM is 68.4% in the experiment on Jurkat [2], 54.2% with MCF7 [5] and 64.8% with Raji [6].

`CCOP(=O)(OCC)C(Nc1ccc(Cc2ccc(NC(c3ccc(N(C)C)cc3)P(=O)(OCC)OCC)cc2)cc1)c1ccc(N(C)C)cc1` (stereo not given): the figures for the inhibition at 100 µM with Jurkat [2], in the experiment on MCF7 [5] and with Raji [6] were 17.8%, 12.7% and 0.78%, respectively.

In the case of `CCOP(=O)(OCC)C(Nc1ccc(S(=O)(=O)c2ccc(NC(c3ccc(O)c(OC)c3)P(=O)(OCC)OCC)cc2)cc1)c1ccc(O)c(OC)c1` (stereo not given), the inhibition at 100 µM in the experiment with Jurkat [2] was determined as 15.6%; in the experiment with MCF7 [5], 16.6%; with Raji [6], 0%.

With `CCOP(=O)(OCC)C(Nc1ccccc1)c1ccc(C(Nc2ccccc2)P(=O)(OCC)OCC)cc1` (stereo not given), the values for the inhibition at 100 µM in the experiment with Jurkat [2], with MCF7 [5] and in the experiment with Raji [6] were 36.8%, 25.4% and 27.2%, respectively.

In the case of `CCOP(=O)(OCC)C(Nc1ccc(Cc2ccc(NC(c3ccc(O)c(OC)c3)P(=O)(OCC)OCC)cc2)cc1)c1ccc(O)c(OC)c1` (stereo not given), the inhibition at 100 µM came to 40.1% in the experiment with Jurkat [2], 29.1% in the experiment on MCF7 [5] and 56.2% in the experiment with Raji [6]. 58.6 µM corresponded to half-maximal inhibition in the experiment with Raji [4] (IC50).

Turning to `CCOP(=O)(OCC)C(Nc1ccc(C(=O)c2ccc(NC(c3ccccc3)P(=O)(OCC)OCC)cc2)cc1)c1ccccc1` (stereo not given), the inhibition at 100 µM with Jurkat [2] was 15.8%; in the experiment with MCF7 [5] it was 10.2%; in the experiment with Raji [6], 0%.

As to `CCOP(=O)(OCC)C(Nc1ccc(Cc2ccc(NC(c3cc(OC)c(OC)c(OC)c3)P(=O)(OCC)OCC)cc2)cc1)c1cc(OC)c(OC)c(OC)c1` (stereo not given), the figures for the inhibition at 100 µM in the experiment on Jurkat [2], with MCF7 [5] and with Raji [6] were 20.1%, 3.5% and 0%, respectively.

As to `CCOP(=O)(OCC)C(Nc1ccc(Cc2ccc(NC(c3ccccc3)P(=O)(OCC)OCC)cc2)cc1)c1ccccc1` (stereo not given), the results for the inhibition at 100 µM in the experiment on Jurkat [2], in the experiment with MCF7 [5] and with Raji [6] were 28%, 13.9% and 6.41%, respectively.

As for `CCOP(=O)(OCC)C(Nc1nc2[nH]cnc2c(=O)[nH]1)c1ccc(C(Nc2nc3[nH]cnc3c(=O)[nH]2)P(=O)(OCC)OCC)cc1` (stereo not given), the inhibition at 100 µM with Jurkat [2] came out at 0%; with MCF7 [5] it was 12.7%; in the experiment on Raji [6], 64.8%.

`COc1cccc2c1C(=O)c1c(O)c3c(c(O)c1C2=O)C[C@@](O)(C(=O)CO)C[C@@H]3O[C@H]1C[C@H](N)[C@H](O)[C@H](C)O1` [DOXORUBICIN]: the inhibition at 100 µM in the experiment with Jurkat [2] turned out to be 82.3%; in the experiment on MCF7 [5], 65.5%; with Raji [6] it was 66.7%.

On to `CCOP(=O)(OCC)C(Nc1ccc(Oc2ccc(NC(c3ccccc3)P(=O)(OCC)OCC)cc2)cc1)c1ccccc1` (stereo not given), for which the figures for the inhibition at 100 µM in the experiment on Jurkat [2], in the experiment on MCF7 [5] and in the experiment with Raji [6] were 6.84%, 0% and 0%, respectively.

As to `CCOP(=O)(OCC)C(Nc1ccc(Cc2ccc(NC(c3ccc([N+](=O)[O-])cc3)P(=O)(OCC)OCC)cc2)cc1)c1ccc([N+](=O)[O-])cc1` (stereo not given), the inhibition at 100 µM with Jurkat [2] came to 10.7%; with MCF7 [5] it was 12.2%; with Raji [6], 0%.
